# STAT3 activator: IL-6 driven STAT3 reporter potentiators, primary screen, U3A cells, luciferase, luminescence, MLSCN library; IL-6 STAT3-luciferase reporter; 100% = signal with IL-6 EC80 alone; activation (% of control), % at 5.6 µM; hit rate 0.91% among 190,000;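 active means activation above the screen-wide mean of compound activation plus 3 SD, cut at about 130% in these data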
#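 system = STAT3-luciferase reporter U3A cells | reagent = IL-6 stimulus at 33 ng/mL final | timing = 1 h compound pre-exposure, 6 h IL-6 stimulation, 37 °C | measured by = luminescence | evaluation = % activation versus median of IL-6-stimulated wells | control set = IL-6-only wells as 100% reference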
# STAT1 act: STAT1 signaling activators, primary screen, cell-based, HTS, luciferase reporter | activation (% of control), % at 5.5 µM | hit rate 2.6% among 200,000 | NIH 3T3 STAT1-luciferase reporter, IFN-gamma, luminescence; 100% = IFN-gamma alone, no compound;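 active means activation above the screen-wide mean activation plus 3 SD, cut at about 130% in these data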
# NF-kB expr up: activators of NF-kB expression in neurons, primary screen, cell-based, HTS. hit rate 1.6% among 190,000. AID 1239, 2008. human neuronal cells, NF-kB reporter expression; stronger effect = higher value. fold change at 12.5 µM; in the data active means fold change above about 3.3
# STAT1 inh: STAT1 signaling inhibitors, primary screen, cell-based, HTS, luciferase reporter | hit rate 0.35% among 200,000 | inhibition, % at 5.5 µM | NIH 3T3 STAT1-luciferase reporter, IFN-gamma, luminescence;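 active means inhibition above a set limit, the mean inhibition across all tested compounds plus 3 SD, cut at about 34% in these data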
# STAT3 blocker: IL-6 driven STAT3 reporter inhibitors, primary screen, U3A cells, luciferase, luminescence, MLSCN library; IL-6 STAT3-luciferase reporter; host cell line lacks STAT1; inhibition, % at 5.5 µM; hit rate 0.89% among 190,000; AID 862, 2007;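 active means inhibition above the mean inhibition across all screened compounds plus 3 SD, cut at about 44% in these data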
# APP 5'UTR act: activators of APP 5'UTR luciferase reporter, primary screen, SH-SY5Y cells | SH-SY5Y APP 5'UTR luciferase reporter, luminescence; zero percent = DMSO vehicle wells | hit rate 1% among 190,000 | activation, % at 2 µM;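 active means activation above a set limit, based on mean plus 3 SD of controls, cut at about 140% in these data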
# A number is an active result; n = inactive; x = not tested or not shown. Most compounds without a hit are left out; they make up all but 4.9% or so of the library.
SMILES,STAT3 activator,STAT1 act,NF-kB expr up,STAT1 inh,STAT3 blocker,APP 5'UTR act
Cc1cc(NC2CCCCC2)n2c(n1)nc1ccccc12,n,n,5.4,n,n,n
CCOc1ccc(N(CC(=O)Nc2nccs2)S(=O)(=O)c2c(C)noc2C)cc1,n,n,n,n,n,n
COc1ccc(-c2c(C#N)c(C)nc3c2C(=O)c2ccccc2-3)cc1,n,n,n,n,n,n
Cn1cccc1C(=O)C(=O)Nc1ccccc1,n,n,5.9,n,n,145
COc1ccc(Cc2nnc(N/N=C/c3ccc(C)o3)[nH]c2=O)cc1,n,n,n,n,n,n
CC(C)Oc1ccc(Nc2ncnc3ccccc23)cc1,n,144.3,n,n,n,n
Cc1csc(NC(=O)c2cc3c(s2)CCCCC3)n1,n,n,n,68,97,n
Cc1cccc(OCCCC(=O)NCc2ccco2)c1,n,n,n,n,n,n
CCOc1ccc(-c2nnc(-c3ccncc3)o2)cc1,n,133.0,n,n,n,n
Cc1ccc(C#N)c(SCC(=O)Nc2nccs2)n1,n,n,n,n,n,175
CC(=O)Nc1ccc(C(=O)OCC(=O)N(Cc2ccccc2)C(C)(C)C)cc1,n,n,n,n,n,n
CCOc1nc2ccccc2nc1C,n,n,n,n,n,n
c1ccc2c(c1)COC(CN1CCCCC1)OC2,n,n,n,n,n,n
COc1ccc2[nH]c(-c3ccc(C)cc3)cc(=O)c2c1,n,n,4.2,n,n,n
CC(=O)N=c1sc2ccccc2n1C,n,n,n,n,n,n
CC(=O)c1cccc(NC(=O)c2cc3nc(C)cc(C)n3n2)c1,n,145,n,n,n,n
CCN(CC)S(=O)(=O)c1cc(C(=O)OCC(=O)Nc2ccc(-c3nc4ccc(C)cc4s3)cc2)ccc1F,n,145,6,n,n,143
Cn1c(=O)c2c(nc(NN=C3CCCCC3)n2C)n(C)c1=O,n,n,n,n,n,n
CCOc1cccc(-c2csc(C3COc4ccccc4O3)n2)c1 (configuration not stated),n,n,n,n,n,n
COc1ccc(C(C#N)N2N=C(c3ccccc3)CC2c2ccccc2)cc1OC (configuration not stated),n,n,n,n,n,n
CCC(=O)NC(=S)Nc1ccc(N2CCN(C(=O)c3ccc(Cl)cc3)CC2)cc1,n,n,n,n,n,n
O=[N+]([O-])c1cccnc1N1CCN(c2ccc(F)cc2)CC1,n,n,n,n,n,n
Cc1ccc(C)c(S(=O)(=O)NC(C)C(=O)Nc2ccc(-c3nc4ccccc4s3)cc2)c1 (configuration not stated),n,131,n,n,n,n
O=C(CSc1nnc2c(n1)[nH]c1ccc(S(=O)(=O)N3CCOCC3)cc12)Nc1ccc(F)c(F)c1,n,n,n,n,n,n
Cc1nc(NC2=NCN(CCCN3CCOCC3)CN2)nc2c(C)cccc12,183,n,n,n,n,n
SMILES,STAT3 activator,STAT1 act,NF-kB expr up,STAT1 inh,STAT3 blocker,APP 5'UTR act
CC(C)(C)n1ncc2c(=O)n(CC(=O)NCc3ccccc3)cnc21,n,149,n,n,n,168
CN(C(=O)c1cccnc1)c1nnc(-c2ccccn2)s1,n,136,n,n,n,n
COc1cc(NC(=O)COc2ccccc2[N+](=O)[O-])ccc1NC(=O)c1cccs1,n,141.2,n,n,n,n
CN(C)c1cccc(-c2nnc(SCCCC#N)o2)c1,n,n,n,n,n,153.7
CC(C)(C)n1ncc2c(=O)n(CC(=O)c3ccc(Cl)cc3)cnc21,n,154,n,n,n,n
O=C(N/N=C/c1ccccn1)c1cc([N+](=O)[O-])cc([N+](=O)[O-])c1,n,129,n,n,n,n
CCOc1cc(/C=N/NC(=O)C(=O)NCCCOC(C)C)cc(Br)c1O,n,n,n,n,n,n
CC(C)(C)C(=O)NC(=S)Nc1cccc(C(=O)O)c1,n,131,x,n,n,n
Cc1cccn2cc(-c3ccc(S(=O)(=O)N4CCOCC4)cc3)nc12,n,n,n,n,n,n
O=c1c2ccccc2ncn1CCOCCOc1ccc([N+](=O)[O-])cc1,n,129,n,n,n,n
CCOC(=O)/C(=N\Nc1cc(Cl)ccc1Cl)N1CCOCC1,n,n,n,n,n,n
CCOC(=O)c1c(C)oc2c1c(C(c1cccnc1)N1CCOCC1)c(O)c1ccccc12 (configuration not stated),133,n,3.6,n,n,n
Cc1nnsc1NC(=O)OCc1ccc(Cl)cc1Cl,n,n,n,n,n,n
Brc1ccccc1-n1nnc(-c2nccs2)n1,x,133.4,3.86,n,x,n
COc1ccc(NC(=O)c2cccc(F)c2)cc1Cl,n,130,n,n,n,n
C=CCc1cccc(C=Nc2cccn3cc(-c4ccccc4)nc23)c1O,n,132,n,n,n,n
COc1cc(NC(=O)CSc2nncn2C)c(C)cc1[N+](=O)[O-],n,n,n,n,n,n
O=C(Nc1ccc(N2CCOCC2)c([N+](=O)[O-])c1)c1ccco1,n,131.9,n,n,n,n
O=C(CCc1nc2ccccc2[nH]1)NCc1ccc2c(c1)OCO2,n,n,n,n,n,n
Clc1ccc(-c2csc(N3CCC(c4ccccc4)C3)n2)cc1 (configuration not stated),n,132,n,n,n,n
O=C(COC(=O)c1cccc(Cl)c1)Nc1cc(Cl)ccc1Oc1ccccc1,n,n,n,n,n,n
COc1cccc(C(=O)Oc2ccccc2/C=C\C(=O)c2cc3ccccc3o2)c1,n,n,20.7,n,n,n
O=C(c1cc2ccccc2c(=O)o1)N1CCCCCC1,n,n,n,n,n,n
O=C1NC(=S)N/C1=C/c1cc([N+](=O)[O-])ccc1O,n,n,n,n,n,n
Cc1ccc(-c2nc(N/N=C/c3ccncc3)c3ccccc3n2)cc1,n,n,n,78,90,n
Cc1ccc(-n2cnc3cc(NCc4cccs4)ccc32)cc1,n,n,n,n,n,n
COc1cccc(NC(=O)Nc2cccc(C(=O)O)c2)c1,n,n,n,88,92,n
O=C(COC(=O)c1cc(F)cc(F)c1)Nc1cccnc1Cl,n,n,n,n,n,n
Oc1ccc(CN2CCc3ccccc3C2)c2cccnc12,n,n,5.19,n,n,n

# Assay outcomes as filed in PubChem.
